The record followed here is ChEMBL document CHEMBL4130503, “Discovery of novel diarylpyrazolylquinoline derivatives as potent anti-dengue virus agents” (Eur J Med Chem, 2017).

Active and inactive are the calls of the source. The rule behind the calls is not given here.

Data set [1] deals with dengue virus type 2. Put plainly: Antiviral activity against Fluc-tagged DENV2 strain 16681 infected in human HuH7 cells assessed as inhibition of viral replication at 1 uM after 3 days by luciferase reporter gene assay relative to control. Format: functional. The conditions noted are these: Thailand/16681/84, Huh-7, 72 h. The procedure, abridged:
(§1)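 Huh-7-DV-Fluc cells seeded at 2 × 10^4 per well, exposed to 1 or 10 µM for 3 days against a 0.1% DMSO control. Firefly luciferase activity (Bright-Glo) read as DENV-2 replication; percent inhibition relative to control.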

Data set [2] has as its system dengue virus type 2. The data set is described as follows: Antiviral activity against Fluc-tagged DENV2 strain 16681 infected in human HuH7 cells assessed as inhibition of viral replication at 10 uM after 3 days by luciferase reporter gene assay relative to control. The conditions noted are these: Thailand/16681/84, Huh-7, 72 h. The format is functional. The procedure, abridged:
as §1
In general terms: A reporter such as luciferase makes a cellular process visible.

Data set [3] can be described thus: Cytotoxicity against human HuH7 cells assessed as cell viability at 20 uM after 3 days by XTT method relative to control. Format: cell-based, Huh-7. The conditions noted are these: read-out: Activity. Summed up: (§2)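 Uninfected Huh-7 cells were seeded at 5 × 10^3 cells/well in maintenance medium. They were exposed to compound at 20 or 200 µM, diluted into medium from 10 mM DMSO stocks, with 0.1% DMSO as control. Incubation was 3 days at 37 °C in humidified 5% CO2. Viability was read by XTT, run in parallel with the antiviral assays.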
On the technique in general: Tetrazolium dyes change colour on reduction, which living cells bring about.

Data set [4] can be described thus: Cytotoxicity against human HuH7 cells assessed as cell viability at 200 uM after 3 days by XTT method relative to control. The format is cell-based, Huh-7. The conditions noted are these: read-out: Activity. Summed up:
as §2

For data set [5], the system named is dengue virus type 2. Put plainly: Antiviral activity against Fluc-tagged DENV2 strain 16681 infected in human HuH7 cells after 3 days by luciferase reporter gene assay. The format is functional, organism-based. The conditions noted are these: Thailand/16681/84, Huh-7, 72 h.
Data set [6] can be described thus: Cytotoxicity against human HuH7 cells assessed as growth inhibition after 3 days by XTT method. Format: cell-based, Huh-7. The procedure, abridged: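 Uninfected Huh-7 cells were seeded at 5 × 10^3 cells/well and treated for 3 days at 37 °C in humidified 5% CO2. Viability was read by XTT against a 0.1% DMSO control. CC50 was taken as the concentration giving 50% growth inhibition.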

The nature of data set [7]: Selectivity index, ratio of CC50 for human HuH7 cells to IC50 for Fluc-tagged DENV2 strain 16681 infected in human HuH7 cells. Format: toxicity, cell-based. The conditions noted are these: read-out: Ratio CC50/IC50. Summed up:
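SI is calculated as CC50/IC50. CC50 is 50% growth inhibition of uninfected Huh-7 cells by XTT after 3 days. IC50 is 50% inhibition of DENV-2 replication in Huh-7-DV-Fluc replicon cells (2 × 10^4 cells/well), measured by firefly luciferase after 3 days of treatment with a 0.1% DMSO control.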

Data set [8] deals with dengue virus type 2. Put plainly: Potency index, ratio of ribavirin IC50 to compound IC50 for antiviral activity against Fluc-tagged DENV2 strain 16681 infected in human HuH7 cells. The format is functional, Thailand/16681/84.
Data set [9] relates to dengue virus type 2. The data set is described as follows: Antiviral activity against Fluc-tagged DENV2 strain 16681 infected in human HuH7 cells assessed as reduction in viral replication by measuring NS2B protein expression at 0.5 to 5 uM after 3 days by immunoblot analysis. The format is functional, organism-based. The conditions noted are these: Thailand/16681/84. Summed up: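 DENV-2 (16681) replicating Huh-7 cells treated with 0.5, 1, 2.5 and 5 µM for 3 days; 0.1% DMSO mock. Whole-cell lysates immunoblotted overnight with rabbit polyclonal anti-NS2B (1:3000); GAPDH (1:10000) as loading control.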
A general note: A western blot detects proteins with antibodies after separation by electrophoresis.

The subject of data set [10] is dengue virus type 2. Put plainly: Antiviral activity against Fluc-tagged DENV2 strain 16681 infected in human HuH7 cells assessed as reduction in viral replication by measuring NS5 gene expression at 0.5 to 5 uM after 3 days by RT-qPCR assay. Format: functional, organism-based. The conditions noted are these: Thailand/16681/84. The procedure, abridged: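 DENV-2 (16681) replicating Huh-7 cells exposed to 0.5, 1, 2.5 and 5 µM for 3 days; 0.1% DMSO mock. Total RNA analysed by RT-qPCR with NS5-targeted primers, normalised to cellular GAPDH mRNA; means ± SD of triplicate experiments.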

Another data set has as its system dengue virus type 1. Put plainly: Antiviral activity against Fluc-tagged DENV1 infected in human HuH7 cells after 3 days by luciferase reporter gene assay. Format: functional, organism-based. The conditions noted are these: Huh-7, 72 h.
The subject of the next data set is dengue virus type 3. Put plainly: Antiviral activity against Fluc-tagged DENV3 infected in human HuH7 cells after 3 days by luciferase reporter gene assay. Format: functional, organism-based. The conditions noted are these: Huh-7, 72 h.
A further data set relates to dengue virus type 4. The data set is described as follows: Antiviral activity against Fluc-tagged DENV4 infected in human HuH7 cells after 3 days by luciferase reporter gene assay. Format: functional, organism-based. The conditions noted are these: Huh-7, 72 h.
For data set [11], the system named is dengue virus type 2. Put plainly: Antiviral activity against DENV2 strain 16681 infected in ICR suckling mouse assessed as protection against mouse death at 1 to 5 mg/kg, ip treated on day 1,3 and 5 post infection measured daily for 6 days. The format is functional, organism-based. The conditions noted are these: Thailand/16681/84. Summed up: (§3)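 Six-day-old ICR suckling mice, n = 5/group, given 2.5 × 10^5 pfu DENV-2 intracerebrally, then 1, 5, 10 or 20 mg/kg intraperitoneally at 1, 3 and 5 dpi. Controls were DENV plus ip saline, and 60 °C heat-inactivated DENV (mock). Survival, clinical score (paralysis, anorexia, asthenia) and body weight were recorded daily for 6 days.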

The subject of data set [12] is dengue virus type 2. The data set is described as follows: Antiviral activity against DENV2 strain 16681 infected in ICR suckling mouse assessed as protection against paralysis at 1 to 5 mg/kg, ip treated on day 1,3 and 5 post infection measured daily for 6 days. Format: functional, organism-based. The conditions noted are these: Thailand/16681/84. The procedure, abridged: as §3

Data set [13] concerns dengue virus type 2. The data set is described as follows: Antiviral activity against DENV2 strain 16681 infected in ICR suckling mouse assessed as protection against anorexia at 1 to 5 mg/kg, ip treated on day 1,3 and 5 post infection measured daily for 6 days. Format: functional, organism-based. The conditions noted are these: Thailand/16681/84. Summed up:
as §3

Data set [14] has as its system dengue virus type 2. The data set is described as follows: Antiviral activity against DENV2 strain 16681 infected in ICR suckling mouse assessed as protection against asthenia at 1 to 5 mg/kg, ip treated on day 1,3 and 5 post infection measured daily for 6 days. The format is functional, organism-based. The conditions noted are these: Thailand/16681/84. The procedure, abridged: as §3

As for `Fc1ccc(-c2cc(-c3ccc4cc(F)ccc4n3)nn2-c2ccccc2)cc1`, the inhibition (in general, how much of the control response was suppressed) at 1 µM in the data set on dengue virus type 2 [1] worked out at 3.58%. Moreover, in the data set on dengue virus type 2 [2], the inhibition at 10 µM is 6.14%. For the same compound, in data set [3], the viability at 72 h, 20 µM was found to be 88.3%. Further, in [4], the viability at 72 h, 200 µM is 89.7%.
In the same order, the values of `Fc1ccc(-c2cc(-c3ccc4cc(F)ccc4n3)n(-c3ccc(F)cc3)n2)cc1` are 8.91%, 22.4%, 95.3% and 86.5%.
Taken in the same sequence, the figures for `Fc1ccc2nc(-c3cc(-c4ccccc4)nn3-c3ccccc3)ccc2c1` were 3.02%, 5.13%, 126% and 98.3%.
In the same order, the values of `COc1ccc(-n2nc(-c3ccc(F)cc3)cc2-c2ccc3cc(F)ccc3n2)cc1` are 6.12%, 15.8%, 89.1% and 52.5%.
`COc1ccc(-c2cc(-c3ccc4cc(F)ccc4n3)n(-c3ccc(F)cc3)n2)cc1`: the inhibition at 1 µM in the data set on dengue virus type 2 [1] is 41.4%. In addition, the inhibition at 10 µM with dengue virus type 2 [2] is 55.3%. The viability at 72 h, 20 µM in [3] was 98.8%. Also, the viability at 72 h, 200 µM in [4] stood at 95.4%. 1360 nM corresponded to half-maximal inhibition in the data set with dengue virus type 2 [5] (IC50). The CC50 (commonly the concentration giving 50% cytotoxicity) at 72 h in data set [6] is more than 200000 nM. Further, in data set [7], the selectivity ratio is more than 147. Besides, in the data set on dengue virus type 2 [8], the “Ratio IC50” value amounted to 10.
Take `COc1ccc(-c2cc(-c3ccc4cc(F)ccc4n3)n(-c3ccc(S(N)(=O)=O)cc3)n2)cc1`: the inhibition at 1 µM in the data set on dengue virus type 2 [1] is 59%. The inhibition at 10 µM with dengue virus type 2 [2] was 85.3%. The viability at 72 h, 20 µM in data set [3] worked out at 83.7%. Also, in [4], the viability at 72 h, 200 µM worked out at 89.5%. Also, the IC50 – broadly, the concentration needed to halve the response being measured – worked out at 810 nM with dengue virus type 2 [5], 1210 nM with dengue virus type 1, 730 nM with dengue virus type 3 and 1560 nM with dengue virus type 4. Moreover, in data set [6], the CC50 at 72 h is more than 200000 nM. Also, in [7], the selectivity ratio is more than 247. In addition, the “Ratio IC50” value in the data set on dengue virus type 2 [8] worked out at 10. For the same compound, the result with dengue virus type 2 [9], in the data set on dengue virus type 2 [10], with dengue virus type 2 [11], in the data set with dengue virus type 2 [12], with dengue virus type 2 [13] and in the data set on dengue virus type 2 [14] was Active.
For `COc1ccc(-c2cc(-c3ccc4cc(F)ccc4n3)n(-c3ccc(OC)cc3)n2)cc1`, the inhibition at 1 µM in the data set on dengue virus type 2 [1] is 46.9%. Further, in the data set on dengue virus type 2 [2], the inhibition at 10 µM stood at 65.7%. The viability at 72 h, 20 µM in data set [3] came out at 95.8%. For the same compound, the viability at 72 h, 200 µM in data set [4] was determined as 98.4%. This compound also yielded a half-inhibitory concentration (IC50) in the data set on dengue virus type 2 [5] of 1090 nM. Further, the CC50 at 72 h in data set [6] was more than 200000 nM. The selectivity ratio in data set [7] is more than 183. Further, in the data set with dengue virus type 2 [8], the “Ratio IC50” value is 10.
For `NC(=O)c1ncn([C@@H]2O[C@H](CO)[C@@H](O)[C@H]2O)n1` [RIBAVIRIN], the inhibition at 1 µM in the data set on dengue virus type 2 [1] was 10.1%. Besides, the inhibition at 10 µM with dengue virus type 2 [2] worked out at 32.5%. In data set [4], the viability at 72 h, 200 µM turned out to be 26.8%. Moreover, in data set [7], the selectivity ratio came out at 4.47.
Take `Fc1ccc2nc(-c3cc(-c4ccccc4)n(-c4ccccc4)n3)ccc2c1`: the inhibition at 1 µM with dengue virus type 2 [1] came out at 5.21%. Also, the inhibition at 10 µM in the data set with dengue virus type 2 [2] was 15.3%. For the same compound, the viability at 72 h, 20 µM in data set [3] was 124%. The viability at 72 h, 200 µM in data set [4] turned out to be 115%.
Taken in the same sequence, the figures for `Fc1ccc(-n2nc(-c3ccccc3)cc2-c2ccc3cc(F)ccc3n2)cc1` were 4.36%, 8.31%, 97.8% and 91.6%.
On to `Fc1ccc(-c2cc(-c3ccc4cc(F)ccc4n3)n(-c3ccccc3)n2)cc1`, for which the inhibition at 1 µM in the data set with dengue virus type 2 [1] came to 11.2%. In the data set on dengue virus type 2 [2], the inhibition at 10 µM was determined as 25.4%. Also, in data set [3], the viability at 72 h, 20 µM came to 88.1%. The viability at 72 h, 200 µM in data set [4] came to 87.5%.
Taken in the same sequence, the figures for `NS(=O)(=O)c1ccc(-n2nc(-c3ccccc3)cc2-c2ccc3cc(F)ccc3n2)cc1` were 4.52%, 11.8%, 89.2% and 83.6%.
In the same order, the values of `COc1ccc(-c2cc(-c3ccc4cc(F)ccc4n3)n(-c3ccccc3)n2)cc1` are 5.31%, 8.09%, 104% and 98.9%.
Taken in the same sequence, the figures for `COc1ccc(-c2cc(-c3ccc4cc(F)ccc4n3)nn2-c2ccccc2)cc1` were 4.14%, 7.15%, 95.6% and 93.7%.
For the compound `NS(=O)(=O)c1ccc(-n2nc(-c3ccc(F)cc3)cc2-c2ccc3cc(F)ccc3n2)cc1`, the inhibition at 1 µM in the data set on dengue virus type 2 [1] worked out at 5.71%. The inhibition at 10 µM in the data set on dengue virus type 2 [2] came out at 12.8%. The viability at 72 h, 20 µM in [3] turned out to be 91.1%. Further, in data set [4], the viability at 72 h, 200 µM was determined as 43%.
Taken in the same sequence, the figures for `COc1ccc(-n2nc(-c3ccccc3)cc2-c2ccc3cc(F)ccc3n2)cc1` were 7.81%, 20.7%, 116% and 97.3%.
